Source: ChEMBL document CHEMBL4024803, “New Steroidal 4-Aminoquinolines Antagonize Botulinum Neurotoxin Serotype A in Mouse Embryonic Stem Cell Derived Motor Neurons in Postintoxication Model” (J Med Chem, 2018)
pIC50: −log10 of the molar value.

Legend:
[1] = Octanol/TBS buffer distribution co-efficient, […] by shake flask method; type: physicochemical; settings: octanol/water
Mus musculus [2] = assay: Toxicity in mouse assessed as effect on survival at 400 to 600 mg/kg, po administered as single dose measured after 30 days; type: organism-based; settings: in vivo, 720 h
Procedure, shortened: (§1)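 Two groups of 5 healthy mice each received one oral dose, 400 or 600 mg/kg. Survival, appearance and behaviour were followed for 30 days. Non-toxic was defined as all 5 surviving with normal appearance and behaviour.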

Liver [3] = assay: Half life in human liver microsomes; type: ADME, microsome
Procedure, shortened: (§2)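 Substrate-depletion assay: compound incubated with human or mouse liver microsomes for 1 h at 37°C. Half-life and intrinsic clearance derived from compound loss.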

Cytochrome P450 2D6 = Cytochrome P450 2D6 (Homo sapiens, UniProt P10635); assay: Inhibition of CYP2D6 (unknown origin) using AMMC as substrate; type: ADME
Procedure, shortened: (§3)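 Active CYP450 enzyme incubated at 37°C for a set time with a fluorogenic probe substrate (BQ, DBF or BFC for CYP3A4; CEC for CYP2C19; AMMC for CYP2D6). IC50 derived from net fluorescent signal.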

[4] = Apparent permeability across basolateral to apical side in MDCK cells expressing MDR1 after 1 hr; type: ADME, cell-based, Canis lupus familiaris; settings: dog
Procedure, shortened: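 MDR1-transfected MDCK cell monolayer; compound applied to the basolateral compartment and incubated 1 h at 37°C. Apparent permeability measured in the B→A direction.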

Mus musculus [5] = assay: Toxicity in mouse assessed as effect on behavior at 160 mg/kg, po administered for 3 days measured 2 times a day for 30 days; type: organism-based; settings: in vivo, 720 h
Procedure, shortened: (§4)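 Groups of five healthy mice were dosed per os for three consecutive days, suspended in 0.5% hydroxyethylcellulose–0.1% Tween 80. Behaviour and appearance were monitored twice daily for 30 days, with survival assessed at 30 days. Non-toxic was defined as all 5 surviving with normal appearance and behaviour.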

[6] = Drug uptake in mouse serum at 600 mg/kg, po measured at 15 mins by UPLC-MS/MS method; type: ADME, organism-based; settings: read-out: Drug uptake
Procedure, shortened: (§5)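 Single oral dose (400 mg/kg, 7 mice; 600 mg/kg, 6 mice), dissolved in DMSO and suspended in 0.5% hydroxyethylcellulose–0.1% Tween 80. Blood taken by cardiac puncture under chloroform, one mouse per time point, 15–120 min. Serum proteins precipitated with 2 volumes acetonitrile; analysed by UPLC-MS/MS against blank human serum calibration. Half-life read from the concentration–time curve.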

[7] = Distribution co-efficient, log D of the compound at pH 1 by reversed-phase thin-layer chromatographic method; type: physicochemical; settings: buffer
Procedure, shortened: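 Reversed-phase thin-layer chromatography at pH 1, mobile phase MeOH/HCl (70/30).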

[8] = Protein binding in mouse plasma at 400 mg/kg, po by ultra-centrifugation method; type: ADME, organism-based; settings: read-out: PPB
Liver [9] = assay: Intrinsic clearance in human liver microsomes after 1 hr; type: ADME, microsome; procedure, shortened: as §2
Mus musculus [10] = assay: Toxicity in mouse assessed as effect on behavior at 400 to 600 mg/kg, po administered as single dose measured 2 times a day for 30 days; type: organism-based; settings: in vivo, 720 h; procedure, shortened: as §1
Cytochrome P450 2C19 = Cytochrome P450 2C19 (Homo sapiens, UniProt P33261); assay: Inhibition of CYP2C19 (unknown origin) using CEC as substrate; type: ADME; procedure, shortened: as §3
Mus musculus [11] = assay: Drug metabolism in mouse assessed as M+16 metabolite formation at 400 to 600 mg/kg, po by UPLC-MS/MS method; type: ADME, organism-based; settings: in vivo
[12] = Drug uptake in mouse serum at 600 mg/kg, po measured at 45 mins by UPLC-MS/MS method; type: ADME, organism-based; settings: read-out: Drug uptake; procedure, shortened: as §5
Mus musculus [13] = assay: AUC (0 to 120 mins) in mouse at 600 mg/kg, po by UPLC-MS/MS method; type: ADME, organism-based; set-up: dose 600 mg/kg, time < 2 hr, route oral; settings: in vivo, 2 h
Mus musculus [14] = assay: Toxicity in mouse assessed as effect on appearance at 160 mg/kg, po administered for 3 days measured 2 times a day for 30 days; type: organism-based; settings: in vivo, 720 h; procedure, shortened: as §4
Mus musculus [15] = assay: Drug metabolism in mouse assessed as (3alpha,5beta,7alpha,12alpha)-3-Amino-24-({4-[(7-chloroquinolin-4-yl)amino]butyl}amino)cholane-7,12-diol formation at 400 to 600 mg/kg, po by UPLC-MS/MS method; type: ADME, organism-based; settings: in vivo
Mus musculus [16] = assay: AUC (0 to 120 mins) in mouse at 400 mg/kg, po by UPLC-MS/MS method; type: ADME, organism-based; set-up: dose 400 mg/kg, time < 2 hr, route oral; settings: in vivo, 2 h
[17] = Drug uptake in mouse serum at 600 mg/kg, po measured at 90 mins by UPLC-MS/MS method; type: ADME, organism-based; settings: read-out: Drug uptake; procedure, shortened: as §5
[18] = Drug uptake in mouse serum at 400 mg/kg, po measured at 15 mins by UPLC-MS/MS method; type: ADME, organism-based; settings: read-out: Drug uptake; procedure, shortened: as §5
[19] = target: Botulinum neurotoxin type A (Clostridium botulinum) (UniProt P0DPI0); assay: (§6) Inhibition of Clostridium botulinum BoNT/A holotoxin-mediated SNAP-25 cleavage in mouse HBG3 cell-derived motor neurons preincubated for 30 mins followed by intoxication measured after 4 hrs by Western blot method
[20] = target: Botulinum neurotoxin type A (Clostridium botulinum, UniProt P0DPI0); assay: as §6
Mus musculus [21] = assay: Cmax in mouse at 400 mg/kg, po by UPLC-MS/MS method; type: ADME, organism-based; set-up: dose 400 mg/kg, route oral; settings: in vivo; procedure, shortened: as §5
[22] = Drug uptake in mouse serum at 400 mg/kg, po measured at 60 mins by UPLC-MS/MS method; type: ADME, organism-based; settings: read-out: Drug uptake; procedure, shortened: as §5
[23] = target: Botulinum neurotoxin type A (Clostridium botulinum) (UniProt P0DPI0); assay: Inhibition of Clostridium botulinum BoNT/A light chain at 20 uM using P39 as substrate preincubated for 10 mins followed by substrate addition measured after 10 mins by HPLC method relative to control
Procedure, shortened: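 Purified BoNT/A light chain (20 nM) with 0.2 mg/mL BSA in 50 mM HEPES pH 7.4, preincubated with compound for 10 min at room temperature. Cleavage fragments were separated by reversed-phase HPLC (214/280 nm). Percent inhibition was taken from fragment peak areas with vs without compound. Mean of three experiments.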

[24] = Drug uptake in mouse serum at 600 mg/kg, po measured at 30 mins by UPLC-MS/MS method; type: ADME, organism-based; settings: read-out: Drug uptake; procedure, shortened: as §5
Mus musculus [25] = assay: Time at which drug concentration stays above 3 uM in mouse at 600 mg/kg, po by UPLC-MS/MS method; type: ADME, organism-based; settings: in vivo
Procedure, shortened: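 Single oral dose in DMSO suspended in 0.5% hydroxyethylcellulose–0.1% Tween 80, given to 7 (400 mg/kg) or 6 (600 mg/kg) mice. Serum came from cardiac puncture under chloroform, one mouse per time point, 15–120 min. Acetonitrile-precipitated serum was analysed by UPLC-MS/MS against calibration in blank human serum.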

Sequence of Cytochrome P450 2C19 (P33261 whole entry): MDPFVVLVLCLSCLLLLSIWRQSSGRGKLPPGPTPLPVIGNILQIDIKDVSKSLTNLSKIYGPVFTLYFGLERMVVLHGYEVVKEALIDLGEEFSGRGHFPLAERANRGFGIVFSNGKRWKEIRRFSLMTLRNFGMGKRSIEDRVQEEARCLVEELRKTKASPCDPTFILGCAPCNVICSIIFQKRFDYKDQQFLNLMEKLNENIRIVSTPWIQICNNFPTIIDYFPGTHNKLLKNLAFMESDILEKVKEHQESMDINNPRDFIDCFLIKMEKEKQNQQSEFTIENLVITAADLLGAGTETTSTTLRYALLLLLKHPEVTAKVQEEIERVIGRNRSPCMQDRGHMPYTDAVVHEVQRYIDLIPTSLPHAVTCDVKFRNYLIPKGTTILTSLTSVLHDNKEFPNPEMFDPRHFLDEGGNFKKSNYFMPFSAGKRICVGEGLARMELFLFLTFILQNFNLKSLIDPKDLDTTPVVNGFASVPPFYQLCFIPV
Sequence of Cytochrome P450 2D6 (P10635 whole entry): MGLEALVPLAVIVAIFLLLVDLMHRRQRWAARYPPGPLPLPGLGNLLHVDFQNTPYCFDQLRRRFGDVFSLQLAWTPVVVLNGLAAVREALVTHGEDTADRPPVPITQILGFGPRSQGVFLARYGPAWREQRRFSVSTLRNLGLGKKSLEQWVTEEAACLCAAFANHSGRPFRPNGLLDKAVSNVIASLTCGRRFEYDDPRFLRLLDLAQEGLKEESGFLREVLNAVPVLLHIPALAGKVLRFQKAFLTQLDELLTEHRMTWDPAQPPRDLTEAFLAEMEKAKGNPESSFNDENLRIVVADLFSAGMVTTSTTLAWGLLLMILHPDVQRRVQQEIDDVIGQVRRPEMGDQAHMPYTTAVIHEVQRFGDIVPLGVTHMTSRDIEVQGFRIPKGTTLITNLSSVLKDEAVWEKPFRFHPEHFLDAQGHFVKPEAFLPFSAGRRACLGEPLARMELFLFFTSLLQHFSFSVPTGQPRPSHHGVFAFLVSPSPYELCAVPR

**Q.** With `CC(=O)O[C@H]1C[C@H]2[C@@H]([C@H](OC(C)=O)C[C@@H]3C[C@H](N)CC[C@@]32C)[C@@H]2CC[C@H]([C@H](C)CCCNCCCCNc3ccnc4cc(Cl)ccc34)[C@@]12C` as the molecule, how does the logD [1] read?
**A.** Its logD is 2.07.

**Q.** What about the Activity (Mus musculus [2]) of the same molecule?
**A.** The Activity was “Non-Toxic”.

**Q.** What about the t1/2 (Liver [3]) of the same molecule?
**A.** Its t1/2 is over 1 h.

**Q.** And the pIC50 (Cytochrome P450 2D6)?
**A.** The pIC50 was under 5.00.

**Q.** What about the Papp [4] of the same molecule?
**A.** The Papp was 24.6 ×10⁻⁶ cm/s.

**Q.** And the Activity (Mus musculus [5])?
**A.** The Activity was “Non-Toxic”.

**Q.** What about the concentration at 0.25 h [6] of the same molecule?
**A.** The concentration at 0.25 h was 11.9 µM.

**Q.** What about the chromatographic logD [7] of the same molecule?
**A.** Its chromatographic logD is 2.55.

**Q.** And the fraction unbound [8]?
**A.** Its fraction unbound is under 0.01.

**Q.** What about the CLH (Liver [9]) of the same molecule?
**A.** Its CLH is under 23 µL/min/mg.

**Q.** What about the Activity (Mus musculus [10]) of the same molecule?
**A.** The Activity was “Non-Toxic”.

**Q.** What about the pIC50 (Cytochrome P450 2C19) of the same molecule?
**A.** Its pIC50 is 5.30.

**Q.** What about the Drug metabolism (Mus musculus [11]) of the same molecule?
**A.** The Drug metabolism was “Metabolite_Notdetected”.

**Q.** What about the concentration at 0.75 h [12] of the same molecule?
**A.** Its concentration at 0.75 h is 3.1 µM.

**Q.** What about the AUC (Mus musculus [13]) of the same molecule?
**A.** Its AUC is 526 µM·min.

**Q.** And the Activity (Mus musculus [14])?
**A.** The Activity was “Non-Toxic”.

**Q.** And the Drug metabolism (Mus musculus [15])?
**A.** The Drug metabolism was “Metabolite_Notdetected”.

**Q.** And the AUC (Mus musculus [16])?
**A.** The AUC was 253 µM·min.

**Q.** What about the concentration at 1.5 h [17] of the same molecule?
**A.** Its concentration at 1.5 h is 4 µM.

**Q.** And the concentration at 0.25 h [18]?
**A.** Its concentration at 0.25 h is 3.3 µM.

**Q.** And the inhibition [19]?
**A.** The inhibition was “Dose-dependent effect”.

**Q.** What about the pIC50 [20] of the same molecule?
**A.** Its pIC50 is 5.00.

**Q.** And the Cmax (Mus musculus [21])?
**A.** Its Cmax is 7.8 µM.

**Q.** What about the concentration at 1 h [22] of the same molecule?
**A.** Its concentration at 1 h is 2.8 µM.

**Q.** What about the inhibition [23] of the same molecule?
**A.** Its inhibition is 66%.

**Q.** And the concentration at 0.5 h [24]?
**A.** The concentration at 0.5 h was 5.9 µM.

**Q.** And the Time (Mus musculus [25])?
**A.** The Time was over 45 min.
